Like-named read-outs stand apart in the source and are kept apart here.
Columns and labels:
[1] = tested on: ES-D3 embryoid bodies; assay: Total protein measurements of EBs; type: cell-based, murine; settings: Mus musculus, 168 h, read-out: Protein level (EC50); day 7
Summary of the method: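 Differentiation run without LIF. Hanging drops kept 3 days, then exposure to test compound during EB culture. On differentiation day 7, 24 EBs per condition were pooled, dissociated at 37 °C for 3 min, washed in PBS and permeabilised in 1% Triton X-100 for 5 min. Protein measured by Micro BCA in triplicate. EC50 taken from an exponential concentration-response fit with 90% BMCL-BMCU.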

[2] = tested on: zebrafish; settings: cited from earlier work
[3] = tested on: ES-D3 embryoid bodies; assay: Embryoid body; type: cell-based, murine; settings: Mus musculus, read-out: EB area (EC50); day 7
Summary of the method: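 Differentiation run without LIF. Hanging drops kept 3 days, then EBs moved to exposure medium for 2 days, then placed singly in 24-well plates with exposure medium. On differentiation day 7, each EB was imaged by bright field at 4x and its border traced to give area. Mean area of 24 EBs per condition was used. EC50 taken from an exponential concentration-response fit with 90% BMCL-BMCU.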

[4] = tested on: ES-D3 cells; assay: Cell viability assay; type: cell-based, murine; settings: Mus musculus, 120 h, read-out: Viability (IC50)
Summary of the method: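 ES-D3 cells plated at 500/well in LIF-containing medium and settled 2 h at 37 °C, 5% CO2. Exposed in six replicates to test compound, 0.25% DMSO vehicle, or penicillin G and 5-fluorouracil controls. Medium renewed at the same final concentrations after 3 days, then 2 more days. CellTiter-Blue added for 2 h; fluorescence read at 544/590 nm and expressed as % of DMSO. n = 3 experiments. IC50 taken from an exponential concentration-response fit with 90% BMCL-BMCU.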

[5] = tested on: rats; settings: cited from earlier work
[6] = tested on: rabbits; settings: cited from earlier work
[7] = tested on: ES-D3 embryoid bodies; assay: Gene expression analysis; type: cell-based, murine; settings: after 24 h exposure, day 4
Summary of the method: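 EBs differentiated to day 4 with 24 h exposure to test compound or 0.25% DMSO. 7–8 EB samples from two independent experiments. RNA isolated with a DNase step; quality accepted at 260/280 of 1.9–2.2 and RIN >8.2. TaqMan real-time PCR: 95 °C for 20 s, then 40 cycles of 95 °C 3 s and 60 °C 30 s. Values by ΔΔCt against mean Hprt1/Gusb/Polr2a. One-way ANOVA with Sidak test (p < 0.05) versus control.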

SMILES	EC50 [1]	Cardiac-related developmental defects ([2]; zebrafish)	EC50 [3]	IC50 [4]	Degenerated neurons in the cerebellum of the offspring ([5]; exposure of pregnant rats)	Numbers of Purkinje cells in the offspring ([5]; exposure of pregnant rats)	Psychobiological development ([5]; neonatal rats, dams exposed to 1 mg/kg per os)	Acetylcholine esterase (AChE) ([5]; neonatal rats)	Muscarinic receptors ([5]; neonatal rats)	Malformations ([5]; rats, maternally toxic doses of 25 mg/kg per day)	Fetotoxicity and teratogenicity [6]	Myh6 gene expression (late cardiomyocyte differentiation marker) [7]	Cardiac-related developmental defects ([2]; zebrafish model)	Cardiac effects ([2]; zebrafish)	Fetotoxicity and teratogenicity ([5]; rats)
CCOP(=S)(OCC)Oc1nc(Cl)c(Cl)cc1Cl [Chlorpyrifos]	92 µM	pericardial oedema	139 µM	85.7 µM	increased degenerated neurons	reduced numbers of Purkinje cells	delay in psychobiological development	reductions	dose-dependent decrease	multiple malformations	–	–	–	–	–
CCOC(=O)CC(SP(=S)(OC)OC)C(=O)OCC (stereo not shown) [Malathion, malathion]	80.2 µM	bradycardia and a reduced heart rate	72 µM	49.4 µM	–	–	–	–	–	–	neither fetotoxic nor teratogenic	–	–	–	–
O=P(Oc1ccccc1)(Oc1ccccc1)Oc1ccccc1 [Triphenyl phosphate, triphenyl phosphate]	108 µM	–	120 µM	61.4 µM	–	–	–	–	–	–	–	not expressed yet	impaired cardiac looping and function	impairments in cardiac looping and function defects	neither fetotoxic nor teratogenic

Source: publication PMC8355823 (Toxicology Reports, 2021)
